Source: PubChem BioAssay
FXN GAA850 act = activators of GAA850 frataxin (FXN) promoter; HEK293 lucGAA850 FXN promoter luciferase reporter, 24 h; percent of 10 µM SAHA response; activation, % at 6 µM; AID 540364; 360,000 tested, 0.56% active;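 active = activation above the average of all compounds screened plus 3 SD, cutoff fixed separately per campaign, cut at about 7.5% in these data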;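 note: 0% = DMSO wells and 100% = 10 µM SAHA wells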
ABCB6 inh 2 = blocks the human ABCB6 transporter; Q9NP58; K562-ABCB6 porphyrin accumulation, flow cytometry, 1 h; active compounds read low; fluorescence ratio to DMSO, % at 10 µM; 360,000 tested, 0.19% active;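 active = fluorescence ratio to DMSO below 75%, the collection mean minus 3 SD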;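 note: signal is porphyrin accumulated inside mitochondria; 100% equals median channel fluorescence of DMSO control wells; lower ratio means ABCB6 inhibition with less porphyrin fluorescence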
Target sequence (Q9NP58 whole entry, looked up): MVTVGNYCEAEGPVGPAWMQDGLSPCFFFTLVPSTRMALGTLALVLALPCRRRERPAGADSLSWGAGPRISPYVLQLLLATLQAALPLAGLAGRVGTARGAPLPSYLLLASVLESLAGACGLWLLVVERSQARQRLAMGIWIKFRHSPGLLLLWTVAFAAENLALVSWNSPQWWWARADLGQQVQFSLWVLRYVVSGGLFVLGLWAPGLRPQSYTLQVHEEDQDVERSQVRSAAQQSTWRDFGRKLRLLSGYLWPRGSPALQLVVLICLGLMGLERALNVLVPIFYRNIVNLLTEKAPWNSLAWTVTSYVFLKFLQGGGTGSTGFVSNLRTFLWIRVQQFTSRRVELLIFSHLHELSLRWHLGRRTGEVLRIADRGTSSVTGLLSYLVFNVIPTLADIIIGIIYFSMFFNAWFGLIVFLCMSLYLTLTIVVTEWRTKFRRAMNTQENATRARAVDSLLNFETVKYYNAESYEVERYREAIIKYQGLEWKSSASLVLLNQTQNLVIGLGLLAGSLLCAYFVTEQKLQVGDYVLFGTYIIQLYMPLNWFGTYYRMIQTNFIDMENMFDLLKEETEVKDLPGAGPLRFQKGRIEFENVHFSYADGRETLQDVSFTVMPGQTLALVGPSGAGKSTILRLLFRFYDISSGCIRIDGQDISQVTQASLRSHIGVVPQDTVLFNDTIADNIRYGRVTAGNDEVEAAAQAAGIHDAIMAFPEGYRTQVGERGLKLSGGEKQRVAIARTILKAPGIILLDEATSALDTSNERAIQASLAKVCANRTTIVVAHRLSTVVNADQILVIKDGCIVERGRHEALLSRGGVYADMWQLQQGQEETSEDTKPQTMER
SR-BI HDL uptake = blocks mouse SR-BI lipid uptake from DiI-HDL; Q61009; ldlA[mSR-BI] CHO cells, DiI-HDL uptake fluorescence, 3 h; inhibition, % at 12.5 µM; 320,000 tested, 0.96% active; AID 488896;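 active = mean replicate inhibition of at least 70% and a set share of replicates each scoring 70 or more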;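 note: 0% = median of neutral control wells and 100% = median of positive control wells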
SR-BI DiI-HDL act = enhances SR-BI lipid uptake from DiI-HDL. activation, % at 12.5 µM. CHO ldlA[mSR-BI] cells, DiI-HDL uptake fluorescence, 3 h; 100 = double the neutral-control signal. 320,000 tested, 0.096% active;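 active = mean replicate activation of at least 60% and every replicate at or above 60%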;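 note: 0% = median plate neutral-control signal and 100% = twice that signal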
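Test system: SR-BI-overexpressing, LDLR-lacking CHO cells; Medium: Ham's F12 with 0.5% BSA, HEPES 25 mM, pH 7.4; Schedule: 3 h, 37 °C; Technique: bottom-read fluorescence, 550/595 nm.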
AHR activator = activators of human aryl hydrocarbon receptor; AHR-responsive luciferase reporter cells, luminescence; 320,000 tested, 2.5% active; P35869; activation, % at 5 µM; in the data active = activation above about 47%;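 note: 0% = vehicle wells and 100% = reference agonist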
HIF act = HIF pathway transcriptional activation; activation, % at 7.5 µM (by protocol); 300,000 tested, 0.32% active; U2OS HRE-luciferase reporter, luminescence; normalized: DMSO 0%, desferrioxamine 100%;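 active = mean activation of at least 10% of the iron chelator positive control signal, with at least half of replicates also reaching 10%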
Active calls of the source: *; ? = inconclusive; / = not tested or not shown. Shown are actives, neighbours in structure and some others; about 3.9% of the full set was active somewhere.

SMILES | FXN GAA850 act | ABCB6 inh 2 | SR-BI HDL uptake | SR-BI DiI-HDL act | AHR activator | HIF act
COc1ccc(/C=N/NC(=O)c2ccn[nH]2)cc1CSc1ccccn1 | 4 | 104 | -8 | 8 | 16 | 2
CC(=O)c1sccc1NC(=O)c1ccccc1C(=O)O | 3 | 101 | -3 | 3 | -2 | -1
CN1CCN(c2c(F)cc3c(=O)c(C(=O)O)cn4c3c2OCN4C)CC1 | 2 | 99 | -8 | 8 | 2 | 0
Cc1cc(F)ccc1S(=O)(=O)NCC1CC2CCC1C2 (centres undefined) | 0 | 98 | 18 | -18 | 13 | -2
COc1ccc(Cl)cc1-c1cc(C(=O)NCc2cc(C(F)(F)F)cc(C(F)(F)F)c2)[nH]n1 | -2 | 96 | / | / | / | /
COC(=O)C1C(c2ccc(Cl)cc2)NC(c2ccc(Cl)cc2)C(C(=O)OC)S1(=O)=O (centres undefined) | -3 | 107 | 26 | -26 | -2 | /
CC(=O)Nc1nc(C2CC2)cc(-c2ccccc2)c1C#N | 1 | 102 | 9 | -9 | 4 | 0
Cc1ccc(-n2ccc(=O)c(-c3ccnc(SCc4cccc(Cl)c4)n3)n2)cc1 | 4 | 96 | 6 | -6 | 9 | 0
COc1ccc(NC(=O)c2cc(-c3ccccc3)nc3c2cnn3C(C)C)cc1 | 2 | 98 | 82* | -82 | 8 | /
Cc1cccc(/N=C/c2c(O)[nH]c3ccccc23)n1 | 7 | 96 | 27 | -27 | 64* | 2
Cc1[nH]c2ccccc2c1/C=N/Nc1ccccc1[N+](=O)[O-] | 5 | 95 | 129* | -129 | 29 | 2
Cc1ccc(Cl)cc1N1CCN(C(=O)CCCn2c(=O)c3cccn3c3cccnc32)CC1 | 1 | 95 | 69 | -69 | 6 | 0
Cc1c(C(=O)Nc2ccc(Oc3ccccc3)cc2)sc2nc3n(c(=O)c12)CCC3 | 0 | 84 | 2 | -2 | -7 | 0
O=C(N/N=C/c1cccn1-c1ccc(O)cc1)c1cccc2ccccc12 | -1 | 87 | 77* | -77 | 21 | 0
Cc1cccc(C)c1NC(=O)/C(C#N)=C/c1ccsc1 | 1 | 103 | 10 | -10 | 1 | -2
COc1ccc(N2CCN(C(=O)C3(C)CC3(Cl)Cl)CC2)cc1 (centres undefined) | 2 | 99 | -6 | 6 | 4 | -1
Cc1cc(OCCn2ccnc2)ccc1C(C)C | -1 | 100 | -14 | 14 | 64* | 1
COC(=O)Nc1nc(-c2ccccc2)c(C(=O)c2ccc(Cl)cc2)s1 | -2 | 84 | -3 | 3 | -2 | 0
Nc1c(C(=O)N/N=C/c2ccccc2Cl)oc2nc(-c3ccccc3)cc(-c3ccco3)c12 | 3 | 138 | 18 | -18 | 50* | 0
Cc1ccc(/C=C/C(=O)N2CCN(S(=O)(=O)c3c(C)c(C)cc(C)c3C)CC2)o1 | 3 | 104 | -7 | 7 | 3 | 2
Cc1ccc(-c2ccc(CCC(=O)O)n2CC(=O)O)cc1 | 0 | 98 | -17 | 17 | 8 | 0
COc1ccc(C(=S)Nc2ccc(N(C)C)cc2)cc1 | 1 | 98 | 4 | -4 | -8 | 1
O=C(O)c1ccc(S(=O)(=O)NCc2cccnc2)cc1 | 0 | 100 | -20 | 20 | 0 | 2
COc1ccc(Cl)cc1S(=O)(=O)NC(C)c1cnn(-c2ccccn2)c1C (centres undefined) | -3 | 102 | / | / | / | /
O=C1C(Nc2ccccc2)=C(N2CCCCC2)C(=O)c2ccccc21 | -4 | 112 | -14 | 14 | 13 | 0
SMILES | FXN GAA850 act | ABCB6 inh 2 | SR-BI HDL uptake | SR-BI DiI-HDL act | AHR activator | HIF act
CCC(=O)Nc1cccc(-c2cn3cccc(C)c3n2)c1 | 2 | 102 | ? | -71 | 7 | 1
O=C(Cc1nc(=O)c2ccccc2s1)Nc1ccccc1 | 6 | 94 | 24 | -24 | 50* | 1
COc1ccc(N2CCC(CNC(=O)Nc3ccc(OC)cc3OC)C2)cc1 (centres undefined) | -1 | 105 | 96* | -96 | 5 | 0
O=C(CSc1nc2ccccc2[nH]1)Nc1nc(-c2cccc(Br)c2)cs1 | 3 | 100 | -18 | 18 | 65* | 1
COc1ccc(/C(C)=N/Nc2nc3ccccc3nc2C)cc1 | 3 | 96 | 0 | 0 | 11 | 2
Cc1ccc(/C=C/C(=O)Nc2cccc(S(=O)(=O)N3CCOCC3)c2)o1 | 2 | 104 | 59 | -59 | 59* | 0
COc1ccc(-c2nc(-c3ccccc3)c(-c3cccs3)[nH]2)cc1OC | -3 | 111 | 58 | -58 | 81* | 0
Cc1nc(NC(N)=S)sc1C(=O)Nc1ccccc1 | -3 | 87 | 7 | -7 | 105* | 0
CN(C)c1nc(N)nc(/C(C#N)=C/C2CC3C=CC2C3)n1 (centres undefined) | 2 | 101 | 6 | -6 | 47* | -2
CCn1cc(C(=O)NCC(OC)OC)c(=O)c2cc(S(=O)(=O)N3CCC(C)CC3)ccc21 | -2 | 102 | -13 | 13 | -1 | 30*
NS(=O)(=O)c1ccc(-c2ccc(/C=C3\NC(=S)NC3=O)o2)cc1 | 0 | 108 | 6 | -6 | -1 | 0
O=C(Nc1cccc(C(F)(F)F)c1)c1cccnc1 | -1 | 107 | -1 | 1 | 56* | 0
COC(=O)c1c(/N=C/N(C)C)sc2c1CCN(c1ncc(C(F)(F)F)cc1Cl)C2 | 1 | 107 | 12 | -12 | 72* | 0
Cc1ccc(S(=O)(=O)NC(=O)C2(C)CCN2C(=O)C2(c3ccc(Cl)cc3)CCC2)cc1 (centres undefined) | 2 | 100 | / | / | / | /
Cc1ccc(NC(=O)Cn2ccnc2)cc1C | 0 | 105 | -10 | 10 | 59* | -1
Cc1ccc(C)c(CNS(=O)(=O)c2ccc3c(c2)C(C)(C)C(=O)N3C)c1 | 0 | 95 | 1 | -1 | 4 | 12*
COc1ccc(C(=O)Nc2ccc(NC(=O)c3cccc(F)c3)cn2)cc1 | -2 | 101 | 76* | -76 | -4 | 0
O=C(NCc1ccccc1F)C1CCCN(c2cnccn2)C1 (centres undefined) | 0 | 100 | -3 | / | 24 | 0
CCc1ccc(C(=O)Nc2ccc(OC)c(S(=O)(=O)N3CCOCC3)c2)cc1 | -1 | 98 | 26 | -26 | 10 | 0
N#C/C(=C\c1ccc(-c2ccccc2[N+](=O)[O-])o1)C(=O)Nc1nc(-c2cccs2)cs1 | 2 | 101 | 7 | -7 | 59* | 0
CC(Oc1ccccc1)C(=O)NC1CC(C)(C)NC(C)(C)C1 (centres undefined) | 0 | 92 | 3 | -3 | -1 | 0
Fc1ccc(/C=N/Nc2nn[nH]n2)cc1 | 0 | 97 | -11 | 11 | 2 | -1
Cc1cccc(NC(=S)N=Nc2c(O)n(CN3CCOCC3)c3ccccc23)c1C | -2 | 97 | 2 | -2 | 55* | 0
COc1cc(NC(=O)c2ccccc2F)ccc1NC(=O)c1cc2ccccc2o1 | 2 | 93 | 87* | -87 | / | -1
